# Screens from PubChem BioAssay.
# dFosB act = activators of delta FosB homodimer, primary screen, biochemical, fluorescence polarization, TAMRA-CDK5 oligo, single point | Protein FosB (Mus musculus), P13346 | activation, % at 25 µM | purified delta FosB; percent of positive-control signal above neutral wells | 340,000 compounds, 0.99% hits;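 active = mean activation above about 17%, with every replicate also reaching it, limit read from the data, passing the limit was not always enough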
# Target sequence (P13346 whole entry, looked up): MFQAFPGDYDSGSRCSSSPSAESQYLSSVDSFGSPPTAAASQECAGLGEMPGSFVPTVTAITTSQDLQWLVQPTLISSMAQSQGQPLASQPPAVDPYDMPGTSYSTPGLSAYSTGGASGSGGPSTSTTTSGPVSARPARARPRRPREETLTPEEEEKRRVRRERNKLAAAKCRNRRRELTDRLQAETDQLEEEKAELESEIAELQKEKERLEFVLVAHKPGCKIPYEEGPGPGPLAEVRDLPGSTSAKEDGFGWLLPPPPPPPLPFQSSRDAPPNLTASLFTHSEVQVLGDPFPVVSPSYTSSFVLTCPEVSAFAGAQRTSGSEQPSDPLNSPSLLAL
# S100A4 MyoIIA = inhibitors of S100A4-myosin IIA peptide binding, primary screen, biochemical, fluorescence polarization, TAMRA-MyoIIA peptide | inhibition, % at 10.7 µM | 360,000 compounds, 0.14% hits | AID 652163, 2013;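 active = mean inhibition of at least 70% across replicates, with every replicate also reaching that level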
#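 Material: human S100A4 monomer with TAMRA-labelled myosin IIA peptide; buffer or medium: HEPES pH 7.2 with CaCl2, KCl, NaCl, DTT, Triton; compound dosing: one concentration per compound; schedule: 5 min incubation before reading; benchmarks: neutral control DMSO, positive control TFP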
# FGF22 binding = binders of human FGF22 protein, primary screen, FGF22 synaptogenesis inhibitor project, biophysical, thermal shift, single point | recombinant FGF22 thermal shift, SYPRO orange fluorescence; percent of sucrose octasulfate shift, DMSO zero | activity (Tm shift, normalised), % at 9.99 µM | AID 651658, 2012 | Fibroblast growth factor 22 (Homo sapiens), Q9HCT0 | 340,000 compounds, 1.5% hits;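 active = mean Tm shift, scaled 0 neutral to 100 positive control, at about 1.3% or above, every replicate too, limit read from the data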
# Target sequence (Q9HCT0 whole entry, looked up): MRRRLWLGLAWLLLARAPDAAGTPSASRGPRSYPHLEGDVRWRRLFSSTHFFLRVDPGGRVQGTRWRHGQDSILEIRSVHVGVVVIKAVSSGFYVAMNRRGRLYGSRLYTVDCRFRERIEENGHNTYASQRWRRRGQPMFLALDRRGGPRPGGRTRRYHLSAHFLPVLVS
# CFTR F508del cor = F508del CFTR correction, initial screen, CFBE line, single point. activity (quench increase), % at 7.58 µM. CFBE cells, YFP halide quenching; stimulated with forskolin plus potentiator P3; % fluorescence drop versus neutral controls. 350,000 compounds, 0.36% hits. AID 720511, 2013;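 active = mean added fluorescence quench of at least 8% versus neutral control, with both replicates also reaching 8%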;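 note: cells transiently co-express mutant CFTR-F508del with the halide-sensitive YFP; corrector assay measuring rescue of mutant channel to the surface after 24 h compound exposure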
# * = called active by the depositor; ? = inconclusive; / = no result given. Only some compounds are listed: those with a hit (about 2.2% of all), similar ones and a draw of the others.
SMILES,dFosB act,S100A4 MyoIIA,FGF22 binding,CFTR F508del cor
CSc1cccc(NC(=S)N(CCCN2CCCC2)Cc2cccn2Cc2ccc(Cl)cc2)c1,27*,-6,0,-3
C[C@H]1CN([C@@H](C)CO)C(=O)Cc2cc(NC(=O)Nc3cccc4ccccc34)ccc2O[C@H]1CN(C)C(=O)Nc1cccc2ccccc12,/,-8,0,-1
Cc1ccc(S(=O)(=O)N[C@H](C(=O)OCC(=O)NC(=O)C2CCCCC2)C(C)C)cc1,-7,1,0,12*
Cn1cc(-c2ccc(Cl)cc2)cc(C#N)c1=O,-1,8,43*,0
C[C@H](CO)N1C[C@H](C)[C@H](CN(C)C(=O)NC2CCCCC2)Oc2cc(C#Cc3ccc(F)cc3)ccc2S1(=O)=O,/,14,0,8.2*
C[C@H]1CN([C@@H](C)CO)C(=O)c2cc(NC(=O)C3CCCCC3)ccc2O[C@H]1CN(C)Cc1ccncc1,/,2,1,-2
COc1ccc(C(=O)NNC(=O)c2cccc3ccccc23)cc1,-3,-2,44*,1
CCCNC(=O)N1[C@@H](CO)[C@@H]2c3ccccc3N(C(=O)Nc3ccccc3)C[C@@H]21,/,/,0,-1
CCN(CC)CCNC(=O)c1ccc(Sc2ccc(Cl)cc2)c(NC(C)=O)c1,1,-1,45*,0
COc1ccc(C(=O)Nc2ccc3oc(-c4cccnc4)nc3c2)cc1OC,-18,-4,0,-2
C[C@H]1CNC(=O)c2c(C(=O)Nc3ccc(CNC(=O)OC(C)(C)C)cc3)ncn21,/,-3,0,12*
C[C@@H]1CCCCO[C@@H](CN(C)C(=O)Cc2ccccc2)[C@H](C)CN([C@@H](C)CO)C(=O)c2cc(NC(=O)c3ccccc3)ccc2O1,/,-5,0,0
COc1ccc(/C=N/NC(=O)CNc2ccc(Br)cc2)c(C(=O)O)c1OC,-1,-12,44*,0
COc1cc2c(C#CCCO)c(-c3ccsc3)oc(=O)c2cc1OC,7,-1,0,14*
CN(C)CC(=O)Nc1ccc2c(c1)[C@@H]1C[C@@H](CC(=O)NC3CCCCC3)O[C@H](CO)[C@@H]1O2,/,2,0,-2
CC(=O)C(Cc1ccccc1)(Cc1ccccc1)C(C)=O,-1,-12,1,-1
Cc1c(C(=O)C(=O)NCCC2=CCCCC2)c2ccccc2n1C,-13,5,0,/
Cc1nn(C)c(Cl)c1C(=O)NCC(=O)Nc1ccc(C(C)C)cc1,-6,-12,44*,2
CCNC(=O)[C@H]1[C@H](CO)[C@H]2Cn3c(ccc(-c4ccccc4F)c3=O)[C@@H]1N2C(=O)CC,/,9,0,2
C[C@@H]1CN([C@@H](C)CO)C(=O)c2cc(NC(=O)Nc3ccc4c(c3)OCO4)ccc2O[C@@H](C)CCCCO[C@H]1CN(C)C,/,8,0,-1
COc1ccc(S(=O)(=O)N[C@H]2CC[C@@H](CC(=O)O)O[C@@H]2CO)cc1,/,11,0,-2
COc1ccc(NC(=O)c2ccc(-c3ccc(OC)cc3)s2)cc1,-3,1,43*,-2
COC1CCN(C(=O)CC2C(=O)NCCN2CC2CCCCC2)CC1 (configuration not stated),-6,2,43*,/
CCN(CC)Cc1cc(Nc2c3ccccc3nc3c4ccccc4n(C)c23)cc(CN(CC)CC)c1O,66*,7,-1,?
COc1ccc(Cl)cc1C(=O)NC(=S)Nc1nc(C)cc(C)n1,-11,3,0,1
SMILES,dFosB act,S100A4 MyoIIA,FGF22 binding,CFTR F508del cor
O=C(Cc1ccccc1)N/N=C/c1cc(Br)cc(Br)c1O,39*,3,0,1
COc1ccc(CCNC(=O)COC(=O)/C=C/c2cccs2)cc1,1,-3,43*,1
CC(C(=O)Nc1ccccc1-c1ccccc1)N1CCN(Cc2ccccc2)CC1 (configuration not stated),-6,-4,43*,-4
CCCN1C[C@@H](C)[C@@H](OC)CN(C)C(=O)c2ccc(NC(=O)Nc3cccc(OC)c3)cc2OC[C@@H]1C,/,-6,0,4
COc1ccc(CCNc2c3ccccc3nc3ccccc23)cc1OC,30*,0,0,10*
O=C(COC(=O)c1cc(Br)ccc1Cl)NC(=O)NCc1ccccc1,-6,6,44*,-1
O=C(c1ccco1)N1CCN(Cc2cccc([N+](=O)[O-])c2)CC1,2,1,44*,3
Oc1ccc2ccccc2c1N=Nc1ccc(F)cc1,104*,-30,0,-1
CC(C)COC(=O)N(C)C[C@@H]1OCc2ccccc2-c2c(n(C)c3ccccc23)C(=O)N([C@H](C)CO)C[C@@H]1C,/,8,0,0
O=C(CSc1n[nH]c(=O)[nH]c1=O)NC1CC1,-4,1,44*,0
O=C(Cc1c(Cl)cccc1Cl)Nc1cccnc1,-3,1,43*,-2
COc1ccc(S(=O)(=O)N2CCCOC2CNC(=O)C(=O)NCc2ccco2)cc1C (configuration not stated),-1,-4,44*,1
O=c1cc(-c2ccccc2[N+](=O)[O-])oc2ccccc12,1,3,43*,2
CN1C(=O)c2cc(NC(=O)c3ccno3)ccc2OC[C@H]2O[C@@H](CC(=O)Nc3ccccc3)CC[C@@H]21,/,3,-1,1
COc1cccc(NC(=O)N(C)C[C@H]2OCc3ccccc3-c3c(n(C)c4ccccc34)C(=O)N([C@@H](C)CO)C[C@@H]2C)c1,/,-19,-1,-1
COc1cc2c(cc1OC)C(=O)Cc1ccc3c(c1CN(C)CC2)OCO3,0,3,0,2
C[C@H](CO)N1C[C@H](C)[C@H](CN(C)C(=O)CC2CC2)Oc2ncc(C#Cc3cccnc3)cc2C1=O,/,2,0,1
O=C(NN=Cc1ccccc1O)c1cccc([N+](=O)[O-])c1,14,-3,0,11*
C[C@@H]1CCCCO[C@H](CN(C)S(=O)(=O)c2ccc(Cl)cc2)[C@H](C)CN([C@@H](C)CO)C(=O)c2cc(NS(=O)(=O)c3ccccc3)ccc2O1,/,-9,0,1
C[C@@H]1CCCCO[C@H](CN(C)C(=O)Nc2ccc(F)cc2)[C@@H](C)CN([C@@H](C)CO)C(=O)c2cc(NC(=O)c3ccccc3)ccc2O1,/,-5,0,-3
Cc1cc(C)c(C(=O)NC2CCCc3c2cnn3-c2cccc(C)c2C)o1 (configuration not stated),-4,-4,0,8.4*
O=C(Nc1ccc(N2CCCC2)c(Cl)c1)c1ccc([N+](=O)[O-])o1,-3,-10,43*,0
O=C(COC(=O)c1cc(S(=O)(=O)N2CCOCC2)ccc1Cl)NC1CCCCC1,/,1,43*,1
O=C(COC(=O)c1cccnc1Cl)c1ccccc1,-1,3,0,0
O=C(N[C@@H]1C=C[C@@H](CC(=O)N2CCOCC2)O[C@@H]1CO)c1ccc2c(c1)OCO2,/,5,0,-1
COc1ccc(CNC(=O)C(=O)NCc2ccncc2)cc1,-4,0,0,-2
